GASC-1 inh: blocks human GASC-1 demethylase activity; GST-JMJD2C(1-420) H3K9me3 demethylation, DELFIA europium; Q9H3R0; 0.069% of 330,000 active; AID 2099; inhibition, % at 2.35 µM;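 active means more than half of a compound's replicate wells show inhibition beyond 50%, single wells judged on their own value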;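 further: signal counts dimethyl H3K9 product captured on neutravidin plate; 0% = median of DMSO wells and 100% = 0.3 times that DMSO median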
Target sequence (Q9H3R0 1-420 limits assumed): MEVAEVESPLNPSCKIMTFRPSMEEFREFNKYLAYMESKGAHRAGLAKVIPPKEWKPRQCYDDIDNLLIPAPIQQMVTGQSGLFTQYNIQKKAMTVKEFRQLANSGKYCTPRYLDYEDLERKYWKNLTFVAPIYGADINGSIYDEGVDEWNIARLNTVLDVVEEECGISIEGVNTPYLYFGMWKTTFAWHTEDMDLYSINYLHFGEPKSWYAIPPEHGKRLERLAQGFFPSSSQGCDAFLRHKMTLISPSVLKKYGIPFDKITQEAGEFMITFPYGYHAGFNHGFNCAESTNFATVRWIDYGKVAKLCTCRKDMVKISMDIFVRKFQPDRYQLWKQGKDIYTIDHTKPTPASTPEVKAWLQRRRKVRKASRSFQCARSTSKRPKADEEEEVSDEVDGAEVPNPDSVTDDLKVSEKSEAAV
GC-A act: GC-A (human) enzyme activation | P16066 | HEK293 GC-A cells, cGMP TR-FRET, EC30 ANP; 0% at EC30 ANP, 100% saturating ANP | activation, % at 10 µM | 0.14% of 370,000 active | AID 1671463; in the data active means activation above about 40%
NPR2 activator: GC-B (human) receptor activation; P20594; HEK293-GC-B cells, CNP EC30, cGMP TR-FRET; 0% at EC30 CNP, 100% saturating CNP; activation, % at 10 µM; 0.11% of 370,000 active; AID 1920062;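 active means activation at 10 µM reaching about 35% in either raw or pattern-adjusted values, limit read from the data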
GRIN3A LBD mod: modulates the human NR3A ligand-binding domain | 2.5% of 340,000 active | AID 1259313 | Tm shift relative to glycine control, % at 25 µM | NR3A LBD differential scanning fluorimetry, Tm shift; 0% = protein alone, 100% = glycine-bound protein;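 active means melting temperature shift of at least 10% of the positive control shift, at one fixed dose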
aDG glyco act: increases alpha dystroglycan glycosylation | Pro5-aDG cells, alpha-DG glycosylation AlphaScreen (IIH6); 0% Pro5, 100% B10-LARGE cell signal | activation, % at 10 µM | 0.22% of 360,000 active;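 active means activation of at least 8% versus controls, or a plate z-score of at least 8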;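 further: Pro5 are CHO cells carrying HIG-tagged alpha-DG that lacks glycosylation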
Hep lipid drop: modulators of hepatic lipid droplet formation; AML12 mouse hepatocytes, oleate lipid droplets, BODIPY imaging; AID 1656; inhibition, % at 6.5 µM; 0.4% of 240,000 active;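 active means lipid droplet intensity inhibited by at least 50%, with more than 500 cells counted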
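Assay system: AML12 mouse liver cells | Compound dosing: One dose, 6.5 µM compound | Read-out basis: Droplet intensity reduction, % inhibition | Measured by: Fluorescence imaging, 20x objective, two fields per well | Schedule: Overnight treatment with compound plus oleate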
aDG glyco conf: alpha-DG glycosylation activation, confirmation; shares compounds with aDG glyco act; Pro5-aDG cells, IIH6 AlphaLISA; scaled to LARGE-overexpressing B10 cells as 100%; activation, % at 10 µM (by protocol); 17% of 600 active; AID 651671;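 active means activation of at least 7% in one or more replicates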;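 further: cells exposed to compound for two days before detection; 0% = DMSO-treated Pro5 cells and 100% = DMSO-treated B10-LARGE cells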
An asterisk follows results filed as active; x = not tested or not shown. In the library only some 3% were active in any assay of this set; here they are far more common.

SMILES	GASC-1 inh	GC-A act	NPR2 activator	GRIN3A LBD mod	aDG glyco act	Hep lipid drop	aDG glyco conf
COc1cc(C(=O)C(=O)N2CCC(Cc3ccccc3)CC2)cc2ccccc12	x	3	9	x	10*	x	0
O=C(NCc1cccnc1)c1ccc(-c2cc3ccccc3oc2=O)cc1	3	0	-4	5	5.6*	2	0
Fc1cc(Cl)ccc1NC(=S)NCCN1CCOCC1	-14	2	3	-1	5.3*	-1	-1
CC(C)Cc1cc(CN2CCC(CO)(Cc3cccc(C(F)(F)F)c3)CC2)[nH]n1	8	-2	-4	-5	10*	-12	4
O=C(CSc1ccc([N+](=O)[O-])cn1)Nc1ccc2[nH]c(=O)[nH]c2c1	-8	2	-4	-1	0	8	x
CCc1ccccc1NC(=O)COC(=O)c1c(C)nsc1NC	7	-2	-1	1	4.0*	x	0
O=C(COc1ccc(C(=O)NCCN2CCOCC2)cc1)Nc1cccc(C(F)(F)F)c1	-29	-1	0	2	0	x	x
CC(C)COc1cccc(C(=O)NNC(=O)C2COc3ccccc3O2)c1 (stereo unspecified)	-20	3	-1	0	6.2*	-5	0
CCOc1ccc2nc(NC(=O)CSC3=NCCS3)sc2c1	-13	-3	-7	18*	3.4*	x	-1
COCCNc1nc(NCc2ccc(C(C)C)cc2)c2sccc2n1	x	31	-1	x	7.3*	x	3
Cc1ccc(NC(=O)Cc2nn(C)c(=O)c3ccccc23)cc1F	-1	2	-2	2	10*	x	2
CC(=O)c1cccc(OCC(=O)N(CCC2=CCCCC2)c2c(N)n(Cc3ccccc3)c(=O)[nH]c2=O)c1	x	2	-1	-3	0	x	x
CCOC(=O)c1cn2ccc(C)cc2n1	5	1	5	-1	20*	0	1
C[C@H]1[C@@H](OC(=O)NCc2cccc(C(F)(F)F)c2)CC[C@@]23CCCN2C(=O)CCC[C@@H]13	x	-6	-2	x	x	x	x
CCN(CC)S(=O)(=O)c1ccc(=O)n(CC(=O)N2Cc3ccccc3CC2C(N)=O)c1 (stereo unspecified)	x	2	-4	1	3.4*	x	-1
O=c1cc(-c2ccccc2)oc2ccc(O)cc12	3	-17	-8	-1	2.4*	11	1
COc1ccc2c(c1)CCCN2C(=O)C1CCCN(S(=O)(=O)c2ccccc2)C1 (stereo unspecified)	x	-2	-10	x	x	x	x
Cn1c(=O)[nH]c2c(Br)nccc21	x	4	-6	x	x	x	x
CCn1c2c(c(=N)c3ccccc31)CCC2	-2	18	2	0	3.4*	2	0
COc1ccc(CNC(=O)c2cccc3c(-c4cccnc4)coc23)cc1OC	x	8	15	x	8.1*	x	1
CCCCOc1ccc(C(=O)NCC(=O)NCc2ccccn2)cc1	3	1	-11	-3	7.3*	x	0
Cc1cc(NC(=O)Cc2ccccc2)c2ccccc2n1	x	2	0	0	7.5*	-43	0
O=S(=O)(Nn1c(O)c(C=C2N=c3ccccc3=N2)sc1=S)c1ccccc1	-12	-1	-8	7	0	-15	x
CC(=O)c1cc(-c2ccc3c(c2)OCO3)c(=O)n2c1CCC2	x	4	11	x	x	x	x
O=C(NCc1ccccc1)[C@H]1CCCN1C(=O)[C@H]1CCCN1C(=O)c1ccc(F)cc1	x	2	1	x	x	x	x
COc1ccc(-c2nc3ccc(C)cn3c2CC(C)(C)C)cc1OC	x	-4	-5	x	0	x	x

Screens (PubChem)
